Laboratory results from ChEMBL document CHEMBL5252672, “Inhibition of mitochondrial metabolism by (-)-jerantinine A: synthesis and biological studies in triple-negative breast cancer cells” (RSC Med Chem, 2023).
Active and inactive are the calls of the source. The rule behind the calls is not given here.

Experiments:
MDA-MB-231 [1] = assay: Effect on metabolism in human MDA-MB-231 cells assessed as reduction in intracellular aspartate level at 5 uM incubated for 16 hrs by LC-MS based metabolomics analysis; assay type: functional, cell-based
In short: (§1)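 MDA-MB-231 cells in RPMI-1640 plus 10% FBS, treated 16 h with DMSO vehicle or compound at 5 μM. Untargeted metabolic profiling followed, with normalized metabolite levels compared between treated and vehicle groups.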

MDA-MB-231 [2] = assay: Antiproliferative activity against human MDA-MB-231 cells; assay type: functional, cell-based
In short: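 MDA-MB-231 cells grown in RPMI-1640 with 10% FBS at 37°C, 5% CO2. Seeded at 2000 cells/well, then exposed to graded compound concentrations, medium renewed every 2–3 days. On day 5, viability read by CyQUANT fluorescence (cellular DNA content).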

MDA-MB-231 [3] = assay: Induction of ROS generation in human MDA-MB-231 cells at 2.5 to 40 uM incubated for 24 hrs by bioluminescence assay; assay type: functional, cell-based; details: dose 2.5-40 µM
In short: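 MDA-MB-231 cells stably carrying the lentiviral OxiLuc oxidative-stress reporter, sorted by FACS for mStrawberry. Plated at 5x10³ cells/well the day before, then given escalating doses for 24 h. Bioluminescence imaged on an IVIS Spectrum, and per-well photon flux quantified as photons/s/sr/cm².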

[4] = Cytotoxicity against vincristine-resistant human VJ-300 cells; assay type: functional, cell-based
[5] = Cytotoxicity against human MCF-10A cells; assay type: toxicity, cell-based
[6] = Inhibition of pyrimidine biosynthesis in human MDA-MB-231 cells assessed as fold increase in cytidine levels at 5 uM incubated for 16 hrs by LC-MS based metabolomics analysis; assay type: functional; in short: as §1
[7] = Effect on metabolism in human MDA-MB-231 cells assessed as reduction in carbamoyl aspartate level at 5 uM incubated for 16 hrs by LC-MS based metabolomics analysis; assay type: functional; parameters: scale not given: the % may be the effect or the level left; in short: as §1
MDA-MB-231 [8] = assay: Effect on metabolism in human MDA-MB-231 cells assessed as change in intracellular metabolite abundances at 5 uM incubated for 16 hrs by LC-MS based metabolomics analysis; assay type: functional, cell-based; in short: as §1
[9] = Effect on metabolism in human MDA-MB-231 cells assessed as reduction in N-acetylaspartate level at 5 uM incubated for 16 hrs by LC-MS based metabolomics analysis; assay type: functional; parameters: scale not given: the % may be the effect or the level left; in short: as §1
T47D = assay: Cytotoxicity against human T47D cells; assay type: functional, cell-based
MCF7 = assay: Cytotoxicity against human MCF7 cells; assay type: functional, cell-based
[10] = Effect on metabolism in human MDA-MB-231 cells assessed as reduction in argininosuccinic-acid level at 5 uM incubated for 16 hrs by LC-MS based metabolomics analysis; assay type: functional; parameters: scale not given: the % may be the effect or the level left; in short: as §1

Structure (SMILES)	IC50 (MDA-MB-231 [2])	Activity (MDA-MB-231 [3])	further results
CC[C@]12C=CCN3CC[C@]4(C(=C(C(=O)OC)C1)Nc1cc(OC)c(OS(=O)(=O)F)cc14)[C@@H]32	3720 nM	inactive	Activity (MDA-MB-231 [1]): inactive
CC[C@]12C=CCN3CC[C@@]4(C5=CC(=O)C(OC)=CC5=NC4=C(C(=O)OC)C1)[C@@H]32	1960 nM	inactive	
CC[C@]12C=CCN3CC[C@]4(C(=C(C(=O)OC)C1)Nc1ccc(OS(=O)(=O)F)cc14)[C@@H]32	6170 nM	inactive	
CC[C@]12C=CCN3CC[C@]4(C(=C(C(=O)OC)C1)Nc1cc(OC)c(OC(C)=O)cc14)[C@@H]32 [JERANTININE A ACETATE]	2600 nM		IC50 [4]: 830 nM; IC50 [5]: 18800 nM
CC[C@]12C=CCN3CC[C@]4(C(=C(C(=O)OC)C1)Nc1cc(OC)c(O)cc14)[C@@H]32 [JERANTININE A]	1920 nM	Active	fold change (FC) [6]: 10; Activity [7]: 90%; Activity (MDA-MB-231 [8]): Active; Activity [9]: 90%; Activity (MDA-MB-231 [1]): Active; IC50 (T47D): 720 nM; IC50 (MCF7): 720 nM; IC50 [5]: 960 nM; Activity [10]: 90%
CC[C@]12C=CCN3CC[C@]4(C(=C(C(=O)OC)C1)Nc1ccc(O)cc14)[C@@H]32 [MELODININE P]	1060 nM	Active	
CC[C@]12C=CCN3CC[C@]4(C(=C(C(=O)OC)C1)Nc1ccccc14)[C@@H]32 [TABERSONINE]	5590 nM	inactive	
